From ChEMBL document CHEMBL1147244, “Constituents of the Vietnamese medicinal plant Streptocaulon juventas and their antiproliferative activity against the human HT-1080 fibrosarcoma cell line” (J Nat Prod, 2003)

Test system: HT-1080
Assay: Antiproliferative activity against human HT1080 cells after 72 hrs by MTT assay
Type: functional, cell-based
Conditions: HT-1080, 72 h
How it was run: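 HT-1080 fibrosarcoma cells were grown in EME medium with 10% heat-inactivated FCS and 2 mM glutamine at 37 °C, 5% CO2. Cells were seeded at 2 × 10³ per well and left 24 h to attach. Samples were dissolved in DMSO/PBS, with final DMSO below 0.25%, and added at varying concentrations. After 2 h with MTT, formazan was extracted in DMSO and read at 550 nm. IC50 was taken from the mean of four wells.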

SMILES | IC50
C[C@H]1O[C@@H](O[C@@H]2C[C@H]3CC[C@@H]4[C@H](CC[C@]5(C)[C@@H](C6=CC(=O)OC6)CC[C@]45O)[C@@]3(C)[C@H](O)C2)C[C@@H](O)[C@@H]1O | 1100 nM
C[C@H]1O[C@@H](O[C@H]2CC[C@]3(C)[C@H]4CC[C@]5(C)[C@@H](C6=CC(=O)OC6)CC[C@]5(O)[C@@H]4CC[C@]3(O)C2)C[C@@H](O)[C@@H]1O | 93 nM
CO[C@@H]1[C@@H](O)[C@H](O[C@@H]2[C@@H](C)O[C@@H](O[C@H]3CC[C@@]4(C)[C@H](CC[C@@H]5[C@@H]4CC[C@]4(C)[C@@H](C6=CC(=O)OC6)CC[C@]54O)C3)C[C@H]2OC)O[C@H](C)[C@H]1O[C@@H]1O[C@H](CO[C@@H]2O[C@H](CO)[C@@H](O)[C@H](O)[C@H]2O)[C@@H](O)[C@H](O)[C@H]1O | 220 nM
CC(=O)O[C@@H]1C[C@H](O[C@H]2CC[C@@]3(C)[C@H](CC[C@@H]4[C@@H]3CC[C@]3(C)[C@@H](C5=CC(=O)OC5)CC[C@]43O)C2)O[C@H](C)[C@H]1O[C@@H]1O[C@H](CO[C@@H]2O[C@H](CO)[C@@H](O)[C@H](O)[C@H]2O)[C@@H](O)[C@H](O)[C@H]1O | 590 nM
C[C@H]1O[C@@H](O[C@H]2CC[C@@]3(C)[C@H](CC[C@@H]4[C@@H]3CC[C@]3(C)[C@@H](C5=CC(=O)OC5)CC[C@]43O)C2)C[C@@H](O)[C@@H]1O[C@@H]1O[C@H](CO[C@@H]2O[C@H](CO)[C@@H](O)[C@H](O)[C@H]2O)[C@@H](O)[C@H](O)[C@H]1O | 54 nM
CO[C@@H]1[C@@H](O)[C@H](O[C@H]2CC[C@]3(C)[C@H]4CC[C@]5(C)[C@@H](C6=CC(=O)OC6)CC[C@]5(O)[C@@H]4CC[C@]3(O)C2)O[C@H](C)[C@H]1O[C@@H]1O[C@H](CO)[C@@H](O)[C@H](O)[C@H]1O | 670 nM
C[C@]12[C@H](CC[C@@H]3[C@@H]1CC[C@]1(C)[C@@H](C4=CC(=O)OC4)CC[C@]31O)C[C@@H](O)C[C@H]2O [ACOVENOSIGENIN A] | 1200 nM
C[C@H]1O[C@@H](O[C@H]2CC[C@]3(C)[C@H]4CC[C@]5(C)[C@@H](C6=CC(=O)OC6)CC[C@]5(O)[C@@H]4CC[C@]3(O)C2)C[C@@H](O)[C@@H]1O[C@@H]1O[C@H](CO)[C@@H](O)[C@H](O)[C@H]1O [CORCHORUSOSIDE C] | 92 nM
C[C@]12CC[C@H](O[C@@H]3O[C@H](CO[C@@H]4O[C@H](CO)[C@@H](O)[C@H](O)[C@H]4O)[C@@H](O)[C@H](O)[C@H]3O)C[C@H]1CC[C@@H]1[C@@H]2CC[C@]2(C)[C@@H](C3=CC(=O)OC3)CC[C@]12O [DIGITOXIGENIN GENTIOBIOSIDE] | 1600 nM
C[C@]12CC[C@H](O[C@@H]3O[C@H](CO)[C@@H](O)[C@H](O)[C@H]3O[C@@H]3O[C@H](CO)[C@@H](O)[C@H](O)[C@H]3O)C[C@H]1CC[C@@H]1[C@@H]2CC[C@]2(C)[C@@H](C3=CC(=O)OC3)CC[C@]12O [DIGITOXIGENIN SOPHOROSIDE] | 460 nM
C[C@]12CC[C@H](O)C[C@H]1CC[C@@H]1[C@@H]2CC[C@]2(C)[C@@H](C3=CC(=O)OC3)CC[C@]12O [DIGITOXIGENIN] | 1500 nM
COc1cccc2c1C(=O)c1c(O)c3c(c(O)c1C2=O)C[C@@](O)(C(=O)CO)C[C@@H]3O[C@H]1C[C@H](N)[C@H](O)[C@H](C)O1 [DOXORUBICIN] | 59 nM
CO[C@@H]1C[C@H](O[C@H]2CC[C@@]3(C)[C@H](CC[C@@H]4[C@@H]3CC[C@]3(C)[C@@H](C5=CC(=O)OC5)CC[C@]43O)C2)O[C@H](C)[C@H]1O[C@@H]1O[C@H](CO[C@@H]2O[C@H](CO)[C@@H](O)[C@H](O)[C@H]2O)[C@@H](O)[C@H](O)[C@H]1O [ECHUJIN] | 55 nM
O=c1[nH]cc(F)c(=O)[nH]1 [FLUOROURACIL] | 3700 nM
CO[C@@H]1C[C@H](O[C@H]2CC[C@]3(C)[C@H]4CC[C@]5(C)[C@@H](C6=CC(=O)OC6)CC[C@]5(O)[C@@H]4CC[C@]3(O)C2)O[C@H](C)[C@H]1O [PERIPLOCYMARIN] | 96 nM
C[C@]12CC[C@H](O[C@@H]3O[C@H](CO)[C@@H](O)[C@H](O)[C@H]3O)C[C@@]1(O)CC[C@@H]1[C@@H]2CC[C@]2(C)[C@@H](C3=CC(=O)OC3)CC[C@]12O [PERIPLOGENIN GLUCOSIDE] | 160 nM
C[C@]12CC[C@H](O)C[C@@]1(O)CC[C@@H]1[C@@H]2CC[C@]2(C)[C@@H](C3=CC(=O)OC3)CC[C@]12O [PERIPLOGENIN] | 810 nM
CC(=O)O[C@H]1C[C@]2(O)[C@@H]3CC[C@@H]4C[C@@H](O[C@H]5C[C@@H](O)[C@H](O[C@@H]6O[C@H](CO)[C@@H](O)[C@H](O)[C@H]6O)[C@@H](C)O5)CC[C@]4(C)[C@H]3CC[C@]2(C)[C@H]1C1=CC(=O)OC1 [SUBALPINOSIDE] | 180 nM
